Measurements collected from several papers.
Lines come from different studies, so protocols differ. ≈ marks a conversion by molar mass, not a printed value.
Organism: Staphylococcus epidermidis

O=C1NC(=S)N/C1=C\c1ccc(-c2ccc(N(c3ccccc3)c3ccccc3)cc2)c2ccccc12  MIC (microbial growth, broth dilution; ATCC12228): > 1000 µg/mL
CC(C)Oc1c(NC(=O)c2ccc(NC(=O)c3ccc(NC(=O)[C@H](CC(N)=O)NC(=O)c4ccc(NC(=O)c5ccc(C#N)cn5)cc4)cc3)c(OC(C)C)c2O)ccc(C(=O)O)c1O  MIC (microbial growth; DSM28765): ≤ 0.03 µg/mL
O=[N+]([O-])c1ccc(-c2nc3cccc(O)c3[nH]2)o1  MBC (microbial killing): 1 µg/mL (≈ 4.08 µM)
C/C(=C\c1ccc(C#N)cc1)C(=O)Nc1ccc(C(=O)N[C@@H](CC(N)=O)C(=O)Nc2ccc(C(=O)Nc3ccc(C(=O)Nc4ccc(C(=O)O)cc4)c(O)c3OC(C)C)cc2)cc1  MIC (microbial growth; DSM28765): ≤ 0.03 µg/mL
Cc1c(NC(=O)CC2=NC(=O)CS2)c(=O)n(-c2ccccc2)n1C  MBC (microbial killing, broth dilution): 1 µg/mL (≈ 2.9 µM)
O=[N+]([O-])c1ccc2c(N=Nc3c(O)ccc4ccccc34)c(O)cc(S(=O)(=O)O)c2c1  MIC50 (microbial growth, broth dilution; 24 h): 250 µM (≈ 110 µg/mL)
O=C1NC(=S)S/C1=C\c1ccc(-c2ccc(N(c3ccccc3)c3ccccc3)cc2)c2ccccc12  MIC (microbial growth, broth dilution; ATCC12228): 1000 µg/mL
CN(C)[C@@H]1C(O)=C(C(N)=O)C(=O)[C@@]2(O)C(O)=C3C(=O)c4c(O)cccc4[C@@](C)(O)[C@H]3C[C@@H]12  MIC (microbial growth, broth dilution; 12228): 100 µM
CCOC(=O)c1c(N)csc1-c1cn(-c2ccccc2)nc1-c1ccc(C)cc1  MBC (microbial killing, broth dilution): 0.125 µg/mL (≈ 0.31 µM)
CC(C)Oc1c(NC(=O)c2ccc(NC(=O)[C@H](CC(N)=O)NC(=O)c3ccc(NC(=O)c4ccc(C#N)cc4)cc3)cc2)ccc(C(=O)Nc2ccc(C(=O)O)cc2)c1O  MIC (microbial growth; DSM28765): ≤ 0.03 µg/mL
O=C1NC(=S)N/C1=C\c1ccc(-c2ccc(N(c3ccccc3)c3ccccc3)cc2)cc1  MIC (microbial growth, broth dilution; ATCC12228): > 1000 µg/mL
O=S(=O)(O)c1cc(O)c(N=Nc2ccc3ccccc3c2O)c2ccccc12  MIC50 (microbial growth, broth dilution; 24 h): 63 µM (≈ 24.8 µg/mL)
O=C(O)CN1C(=O)/C(=C/c2c3ccccc3c(-c3ccc(N(c4ccccc4)c4ccccc4)cc3)c3ccccc23)SC1=S  MBC (microbial killing, broth dilution; ATCC12228): > 1000 µg/mL
CC(C)Oc1c(NC(=O)c2ccc(NC(=O)[C@H](CC(N)=O)NC(=O)c3ccc(NC(=O)c4ccc(C#N)cn4)cc3)cc2)ccc(C(=O)Nc2ccc(C(=O)O)cc2)c1O  MIC (microbial growth; DSM28765): 1 µg/mL
